{
  "source": "ChEMBL document CHEMBL1208782",
  "about": "“Synthesis and pharmacological validation of a novel series of non-steroidal FXR agonists” (Bioorg Med Chem Lett, 2010)",
  "format_in_all_cases": "ADME, organism-based",
  "key": {"Liver [1]": {"tested_on": "Liver", "assay": "Drug level in db/db mouse liver measured metabolites as glucuronide at 1 mg/kg, iv after 240 mins", "design": "dose 1 mg/kg, route intravenous", "settings": "in vivo, 4 h", "method_in_brief": "(§1)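 Mice got a single dose, 5 mg/kg po or 1 mg/kg iv. Liver and bile were sampled 240 min after dosing. Parent carboxylic acid, its acyl-glucuronide and its taurine amide were quantified separately, in ng/mL. Glucuronide identity was confirmed by glucuronidase digestion of bile or bile extracts, which regenerated the parent.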"}, "[2]": {"assay": "Plasma concentration in db/db mouse at 1 mg/kg, iv after 240 mins", "design": "dose 1 mg/kg, route intravenous", "settings": "read-out: Drug uptake", "method_in_brief": "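Single dose to mice, 5 mg/kg po or 1 mg/kg iv. Plasma was sampled at 5, 10, 30, 90 and 240 min. Only parent compound was measured, in ng/mL.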"}, "Liver [3]": {"tested_on": "Liver", "assay": "Drug level in db/db mouse liver measured metabolites as taurine amide at 1 mg/kg, iv after 240 mins", "design": "dose 1 mg/kg, route intravenous", "settings": "in vivo, 4 h", "method_in_brief": "as §1"}, "Liver [4]": {"tested_on": "Liver", "assay": "Drug level in db/db mouse liver measured metabolites as taurine amide at 5 mg/kg, po after 240 mins", "design": "dose 5 mg/kg, route oral", "settings": "in vivo, 4 h", "method_in_brief": "as §1"}},
  "data": [
    {"smiles": "CN(Cc1ccc(C(=O)O)cc1)c1ccc(OCc2c(-c3c(Cl)cccc3Cl)noc2C2CC2)nc1C(F)(F)F", "values": [
      {"measurement": "Drug uptake", "setting": "Liver [1]", "value": 17, "unit": "ng/mL"},
      {"measurement": "concentration at 4 h", "setting": "[2]", "value": 94, "unit": "ng/mL"}
    ]},
    {"smiles": "CC(C)c1onc(-c2c(Cl)cccc2Cl)c1COc1ccc(N(C)Cc2ccc(C(=O)O)cc2)c(C(F)(F)F)n1", "values": [
      {"measurement": "Drug uptake", "setting": "Liver [3]", "value": 134, "unit": "ng/mL"},
      {"measurement": "Drug uptake", "setting": "Liver [4]", "value": 372, "unit": "ng/mL"}
    ]}
  ]
}
